The text below walks through data of ChEMBL document CHEMBL4330076, “Quinazolin-2,4-dione-Based Hydroxamic Acids as Selective Histone Deacetylase-6 Inhibitors for Treatment of Non-Small Cell Lung Cancer” (J Med Chem, 2019).

Activity calls are given as the source filed them. No cut-off for these calls is given here.

For test [1], the species on record is Homo sapiens. Put plainly: Selectivity ratio of IC50 for human full-length recombinant HDAC1 expressed in baculovirus infected Sf9 insect cells to IC50 for human full-length recombinant HDAC6 expressed in baculovirus infected Sf9 insect cells.
In test [2] the test system is Lewis lung carcinoma cell line. Put plainly: Cytotoxicity against mouse LL/2 cells at 0.8 uM after 72 hrs in presence of paclitaxel by crystal violet staining-based assay. The format is functional, cell-based.
Test [3] relates to Lewis lung carcinoma cell line. As to the kind of experiment: Antitumor activity against mouse LL/2 cells implanted in C57BL/6 mouse assessed as tumor growth inhibition at 10 mg/kg, ip qd administered for 5 days. The test is classed as functional, organism-based.
Test [4] concerns Lewis lung carcinoma cell line. Put plainly: Decrease in PD-L1 expression in mouse LL/2 cells at 10 uM after 24 hrs by Western blot analysis.
In test [5] the target is Histone deacetylase 1 (Homo sapiens) (UniProt Q13547). As to the kind of experiment: Inhibition of HDAC1 in human A549 cells assessed as effect on histone H3 acetylation level at 1 uM after 24 hrs by Western blot analysis. The test is classed as cell-based.
Test [6] addresses T1, Protein deacetylase HDAC6 (Mus musculus) (UniProt Q9Z2V5).
T1 sequence (whole entry): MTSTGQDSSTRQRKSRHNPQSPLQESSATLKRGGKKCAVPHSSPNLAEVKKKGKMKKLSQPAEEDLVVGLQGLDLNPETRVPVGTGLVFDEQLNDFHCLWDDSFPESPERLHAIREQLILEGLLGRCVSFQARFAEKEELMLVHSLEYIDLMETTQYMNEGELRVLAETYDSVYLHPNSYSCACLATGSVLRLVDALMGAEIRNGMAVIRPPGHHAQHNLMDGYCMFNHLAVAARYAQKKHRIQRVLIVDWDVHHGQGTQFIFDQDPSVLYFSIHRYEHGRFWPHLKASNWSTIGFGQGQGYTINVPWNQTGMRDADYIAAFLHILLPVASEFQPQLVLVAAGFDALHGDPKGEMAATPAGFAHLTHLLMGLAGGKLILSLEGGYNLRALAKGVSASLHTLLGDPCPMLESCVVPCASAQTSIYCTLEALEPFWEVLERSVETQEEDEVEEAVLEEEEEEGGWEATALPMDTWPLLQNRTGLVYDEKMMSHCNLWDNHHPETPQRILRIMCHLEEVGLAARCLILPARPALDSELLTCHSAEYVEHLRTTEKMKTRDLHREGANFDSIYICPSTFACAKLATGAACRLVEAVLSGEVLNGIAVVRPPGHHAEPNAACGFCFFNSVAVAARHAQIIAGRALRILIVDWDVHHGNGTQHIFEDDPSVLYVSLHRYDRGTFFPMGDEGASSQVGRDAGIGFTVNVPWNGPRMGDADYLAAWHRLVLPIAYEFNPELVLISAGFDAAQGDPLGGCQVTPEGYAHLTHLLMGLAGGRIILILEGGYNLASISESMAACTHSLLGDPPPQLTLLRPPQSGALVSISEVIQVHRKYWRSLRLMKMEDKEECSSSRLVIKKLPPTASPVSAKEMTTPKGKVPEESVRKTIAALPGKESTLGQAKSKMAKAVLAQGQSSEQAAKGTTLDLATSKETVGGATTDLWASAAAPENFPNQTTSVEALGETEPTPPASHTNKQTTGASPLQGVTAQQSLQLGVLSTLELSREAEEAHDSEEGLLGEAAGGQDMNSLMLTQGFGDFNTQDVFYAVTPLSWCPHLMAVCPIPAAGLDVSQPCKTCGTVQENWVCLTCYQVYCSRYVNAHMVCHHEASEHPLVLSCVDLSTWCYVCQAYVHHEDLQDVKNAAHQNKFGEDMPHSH
Put plainly: Inhibition of HDAC6 in mouse LL/2 cells assessed as reduction in PD-L1 expression at 2 to 5 uM in presence of paclitaxel after 24 hrs by Western blot analysis. The format is cell-based.

The target in test [7] is T1, Protein deacetylase HDAC6 (Mus musculus). As to the kind of experiment: Inhibition of HDAC6 in mouse LL/2 cells assessed as reduction in PD-L1 expression at 2 to 10 uM after 24 hrs by Western blot analysis. The format is cell-based.
The target is the same in test [8]. Put plainly: Inhibition of HDAC6 in mouse LL/2 cells assessed as induction of alpha tubulin acetylation at 4 uM in presence of paclitaxel after 24 hrs by Western blot analysis relative to control. The format is cell-based.
Test [9] deals with Lewis lung carcinoma cell line. Put plainly: Cytotoxicity against mouse LL/2 cells at 0.8 uM after 72 hrs in presence of paclitaxel by crystal violet staining-based assay relative to control. The test is classed as functional, cell-based.
Test [10] concerns Lewis lung carcinoma cell line. Put plainly: Cytotoxicity against mouse LL/2 cells at 0 to 10 uM after 72 hrs in presence of paclitaxel by MTT assay relative to control. The test is classed as functional, cell-based. A digest of the protocol: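 Mouse LL/2 lung cancer cells cultured for 72 h with increasing inhibitor concentrations (0–10 μM) together with paclitaxel. Viability read by MTT. Combination assessed by the Chou-Talalay method as a combination index.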

The subject of test [11] is Lewis lung carcinoma cell line. Put plainly: Antitumor activity against mouse LL/2 cells implanted in C57BL/6 mouse assessed as tumor growth inhibition at 20 mg/kg, po qd administered for 21 consecutive days. The format is functional, organism-based.
The subject of test [12] is Lewis lung carcinoma cell line. Put plainly: Induction of multi-nuclei formation in mouse LL/2 cells at 0.8 uM after 24 hrs in presence of paclitaxel by 4',6-diamidino-2-phenylindole staining-based assay. The test is classed as functional, cell-based.
Test [13] deals with T1, Protein deacetylase HDAC6 (Mus musculus). Put plainly: Inhibition of HDAC6 in mouse LL/2 cells assessed as induction of alpha tubulin acetylation at 0.8 uM after 24 hrs by Western blot analysis relative to control. The test is classed as cell-based.
Test [14] shares this target. As to the kind of experiment: Inhibition of HDAC6 in mouse LL/2 cells assessed as induction of alpha tubulin acetylation at 0.8 uM in presence of paclitaxel after 24 hrs by Western blot analysis relative to control. The test is classed as cell-based.
The target is the same in test [15]. As to the kind of experiment: Inhibition of HDAC6 in mouse LL/2 cells assessed as reduction in PD-L1 expression at 10 uM after 24 hrs by Western blot analysis. The test is classed as cell-based.

Sequence of Histone deacetylase 1 (Homo sapiens) (Q13547 whole entry): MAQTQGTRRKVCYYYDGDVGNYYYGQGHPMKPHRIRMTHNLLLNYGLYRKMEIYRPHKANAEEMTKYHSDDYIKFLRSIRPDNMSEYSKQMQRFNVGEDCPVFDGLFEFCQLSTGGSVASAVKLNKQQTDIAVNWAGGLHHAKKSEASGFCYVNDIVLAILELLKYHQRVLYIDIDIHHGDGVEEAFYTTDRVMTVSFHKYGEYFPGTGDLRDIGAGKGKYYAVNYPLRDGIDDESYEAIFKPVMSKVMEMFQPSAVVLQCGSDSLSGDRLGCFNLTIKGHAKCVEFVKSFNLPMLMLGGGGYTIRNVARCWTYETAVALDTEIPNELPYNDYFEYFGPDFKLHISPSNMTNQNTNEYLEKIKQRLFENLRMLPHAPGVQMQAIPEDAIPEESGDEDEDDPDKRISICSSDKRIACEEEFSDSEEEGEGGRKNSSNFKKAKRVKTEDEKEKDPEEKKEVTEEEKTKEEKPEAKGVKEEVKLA

`O=C(NO)c1ccc(Cn2c(=O)n(CCc3ccccc3)c(=O)c3ccc(C4CC4)cc32)cc1`: the Ratio IC50 in [1] turned out to be 86.

Turning to `O=C(NO)c1ccc(Cn2c(=O)n(CCc3ccccc3)c(=O)c3ccc(O)cc32)cc1`, in [1], the Ratio IC50 was determined as 259.

With `O=C(NO)c1cccc(Cn2c(=O)n(CCc3ccccc3)c(=O)c3ccccc32)c1`, the Ratio IC50 in test [1] is greater than 2.

Take `O=C(NO)c1ccc(Cn2c(=O)n(CCc3cccc(C(F)(F)F)c3)c(=O)c3ccccc32)cc1`: in test [1], the Ratio IC50 worked out at 529. Also, the result in test [2] was Active.

On to `O=C(NO)c1cc(Cn2c(=O)n(CCc3ccccc3)c(=O)c3ccccc32)cs1`, for which the Ratio IC50 in test [1] was greater than 8.

In the case of `O=C(NO)c1ccc(Cn2c(=O)n(CCc3ccccc3)c(=O)c3ccc(F)cc32)cc1`, the Ratio IC50 in [1] was determined as 1180.

For the molecule `O=C(NO)c1ccc(Cn2c(=O)n(CCc3ccccc3)c(=O)c3ccccc32)s1`, the Ratio IC50 in [1] was 1150.

Regarding `CC(=O)O[C@H]1C(=O)[C@@]2(C)[C@H]([C@H](OC(=O)c3ccccc3)[C@]3(O)C[C@H](OC(=O)[C@H](O)[C@@H](NC(=O)c4ccccc4)c4ccccc4)C(C)=C1C3(C)C)[C@]1(OC(C)=O)CO[C@@H]1C[C@@H]2O`, the TGI result in [3] is “inactive”. In [4], the result was Active.

In the case of `O=C(NO)c1ccc(Cn2c(=O)n(CCc3ccccc3)c(=O)c3ccccc32)cc1`, in test [5], the inhibition entry was “inactive”. Besides, the inhibition entry in test [6], in [7] and in [8] was “Active” throughout. In [1], the Ratio IC50 is 2790. In addition, the outcome in [2], in test [9], in [10] and in test [12] was Active. In addition, the TGI result in test [11] was “inactive”. The fold change (FC) in [13] is 42.7; in test [14] it was 74.7.

In the case of `Cc1ccc2c(=O)n(CCc3ccccc3)c(=O)n(Cc3ccc(C(=O)NO)cc3)c2c1`, in test [1], the Ratio IC50 was found to be 64.

For the molecule `COc1ccc2c(=O)n(CCc3ccccc3)c(=O)n(Cc3ccc(C(=O)NO)cc3)c2c1`, the Ratio IC50 in test [1] was found to be 235.

For the molecule `O=C(NO)c1ccc(Cn2c(=O)n(CCc3ccccc3)c(=O)c3cc(F)ccc32)cc1`, the Ratio IC50 in test [1] amounted to 235.

Turning to `O=C(NO)c1ccc(Cn2c(=O)n(CCc3ccccc3)c(=O)c3ccsc32)cc1`, the Ratio IC50 in [1] stood at 443.

As for `O=C(NO)c1ccc(Cn2c(=O)n(CCc3ccc(O)cc3)c(=O)c3ccccc32)cc1`, in test [1], the Ratio IC50 was 1820.

Take `O=C(NO)c1ccc(Cn2c(=O)n(CCc3cccc(F)c3)c(=O)c3ccccc32)cc1`: the Ratio IC50 in test [1] was 1320.

In the case of `COc1ccc(CCn2c(=O)c3ccccc3n(Cc3ccc(C(=O)NO)cc3)c2=O)cc1`, the Ratio IC50 in [1] came out at 369.

Regarding `O=C(NO)c1ccc(Cn2c(=O)n(CCc3ccccc3)c(=O)c3cccnc32)cc1`, the Ratio IC50 in test [1] came to 384.

With `O=C(NO)c1ccc(Cn2c(=O)n(CCc3ccccc3)c(=O)c3cc(Cl)ccc32)cc1`, the Ratio IC50 in [1] came out at 539.

Regarding `O=C(CCCCCCC(=O)Nc1ccccc1)NO`, the inhibition entry in [15] is “inactive”.

`O=C(NO)c1ccc(Cn2c(=O)n(CCc3ccc(F)cc3)c(=O)c3ccccc32)cc1`: in [1], the Ratio IC50 was determined as 470.

For `O=C(NO)c1ccc(Cn2c(=O)n(CCc3ccccc3)c(=O)c3ccc(Cl)cc32)cc1`, in test [1], the Ratio IC50 came to 434.

As to `O=C(NO)c1ccc(Cn2c(=O)n(CCc3ccccc3)c(=O)c3ccc(C(F)(F)F)cc32)cc1`, the Ratio IC50 in [1] was 13.
